Laboratory results reported in ChEMBL document CHEMBL3352666, “Human Toll-like receptor 8-selective agonistic activities in 1-alkyl-1H-benzimidazol-2-amines” (J Med Chem, 2014).
Active and inactive are the calls of the source.

Legend:
Format in all cases: cell-based
[1] = target: T1, Toll-like receptor 9 (Homo sapiens) (UniProt Q9NR96); assay: Agonist activity at human TLR9 stably expressed in HEK293 cells co-expressing secreted alkaline phosphatase assessed as NF-kappaB induction by liquid handler-assisted reporter gene assay
T1 sequence (whole entry): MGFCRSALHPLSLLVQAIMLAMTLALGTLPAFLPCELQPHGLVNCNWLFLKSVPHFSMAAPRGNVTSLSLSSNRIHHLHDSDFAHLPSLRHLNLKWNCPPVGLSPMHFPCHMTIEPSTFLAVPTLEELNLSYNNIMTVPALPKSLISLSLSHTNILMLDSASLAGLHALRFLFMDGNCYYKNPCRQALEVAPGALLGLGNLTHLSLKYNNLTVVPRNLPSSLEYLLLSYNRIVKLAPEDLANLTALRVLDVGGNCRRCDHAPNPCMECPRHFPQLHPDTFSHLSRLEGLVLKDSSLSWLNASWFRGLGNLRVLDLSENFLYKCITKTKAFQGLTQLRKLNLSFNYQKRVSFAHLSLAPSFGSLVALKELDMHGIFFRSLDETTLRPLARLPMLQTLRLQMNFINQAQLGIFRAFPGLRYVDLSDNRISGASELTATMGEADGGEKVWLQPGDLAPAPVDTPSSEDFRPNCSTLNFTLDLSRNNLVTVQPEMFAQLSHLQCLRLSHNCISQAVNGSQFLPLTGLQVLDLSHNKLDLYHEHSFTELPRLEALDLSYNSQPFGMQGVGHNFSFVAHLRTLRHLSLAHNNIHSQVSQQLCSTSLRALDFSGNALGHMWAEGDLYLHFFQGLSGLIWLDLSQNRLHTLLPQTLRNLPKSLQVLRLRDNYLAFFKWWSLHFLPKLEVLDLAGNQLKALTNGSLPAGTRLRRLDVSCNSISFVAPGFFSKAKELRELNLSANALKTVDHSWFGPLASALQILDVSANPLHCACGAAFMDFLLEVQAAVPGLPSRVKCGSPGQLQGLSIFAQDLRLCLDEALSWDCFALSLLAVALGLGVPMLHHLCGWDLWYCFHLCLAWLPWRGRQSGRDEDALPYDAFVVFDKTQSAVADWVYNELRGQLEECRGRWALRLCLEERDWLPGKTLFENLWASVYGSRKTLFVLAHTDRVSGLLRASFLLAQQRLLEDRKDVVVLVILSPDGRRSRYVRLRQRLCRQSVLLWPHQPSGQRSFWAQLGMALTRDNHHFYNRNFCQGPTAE
Method in brief: (§1)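 HEK293 reporter cells stably co-transfected with the respective human TLR or NOD receptor plus NF-κB/AP-1-driven secreted alkaline phosphatase, kept in selection medium. About 10^5 cells/ml were incubated with graded concentrations of test compound in 384-well format. Supernatant sAP was read colorimetrically at 620 nm with an alkaline phosphatase-specific chromogen in detection medium.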

[2] = target: Toll-like receptor 5 (Homo sapiens) (UniProt O60602); assay: Agonist activity at human TLR5 stably expressed in HEK293 cells co-expressing secreted alkaline phosphatase assessed as NF-kappaB induction by liquid handler-assisted reporter gene assay; method in brief: as §1
Sequence of Toll-like receptor 5 (Homo sapiens) (O60602 whole entry): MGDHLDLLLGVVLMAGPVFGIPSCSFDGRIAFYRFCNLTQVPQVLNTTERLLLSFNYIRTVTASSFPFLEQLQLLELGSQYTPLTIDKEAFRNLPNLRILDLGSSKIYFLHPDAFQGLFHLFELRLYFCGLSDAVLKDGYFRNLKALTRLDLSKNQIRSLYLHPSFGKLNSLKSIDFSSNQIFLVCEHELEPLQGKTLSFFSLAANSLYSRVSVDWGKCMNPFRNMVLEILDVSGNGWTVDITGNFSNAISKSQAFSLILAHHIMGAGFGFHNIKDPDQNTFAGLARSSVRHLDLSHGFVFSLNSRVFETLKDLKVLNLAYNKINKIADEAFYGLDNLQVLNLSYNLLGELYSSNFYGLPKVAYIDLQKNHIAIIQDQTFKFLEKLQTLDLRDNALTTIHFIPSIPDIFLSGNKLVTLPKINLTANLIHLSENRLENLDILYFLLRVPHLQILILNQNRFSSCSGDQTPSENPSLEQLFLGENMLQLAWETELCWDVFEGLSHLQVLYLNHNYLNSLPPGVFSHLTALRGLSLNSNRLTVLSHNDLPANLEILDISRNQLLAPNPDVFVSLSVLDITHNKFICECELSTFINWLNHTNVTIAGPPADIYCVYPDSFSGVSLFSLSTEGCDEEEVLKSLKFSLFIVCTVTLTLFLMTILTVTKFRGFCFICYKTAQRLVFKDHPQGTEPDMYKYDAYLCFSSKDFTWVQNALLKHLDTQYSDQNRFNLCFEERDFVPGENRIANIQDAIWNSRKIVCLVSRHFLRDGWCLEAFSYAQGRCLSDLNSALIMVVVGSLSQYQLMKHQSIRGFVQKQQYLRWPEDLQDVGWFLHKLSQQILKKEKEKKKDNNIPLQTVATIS

[3] = target: Toll-like receptor 4 (Homo sapiens) (UniProt O00206); assay: Agonist activity at human TLR4 stably expressed in HEK293 cells co-expressing secreted alkaline phosphatase assessed as NF-kappaB induction by liquid handler-assisted reporter gene assay; method in brief: as §1
Sequence of Toll-like receptor 4 (Homo sapiens) (O00206 whole entry): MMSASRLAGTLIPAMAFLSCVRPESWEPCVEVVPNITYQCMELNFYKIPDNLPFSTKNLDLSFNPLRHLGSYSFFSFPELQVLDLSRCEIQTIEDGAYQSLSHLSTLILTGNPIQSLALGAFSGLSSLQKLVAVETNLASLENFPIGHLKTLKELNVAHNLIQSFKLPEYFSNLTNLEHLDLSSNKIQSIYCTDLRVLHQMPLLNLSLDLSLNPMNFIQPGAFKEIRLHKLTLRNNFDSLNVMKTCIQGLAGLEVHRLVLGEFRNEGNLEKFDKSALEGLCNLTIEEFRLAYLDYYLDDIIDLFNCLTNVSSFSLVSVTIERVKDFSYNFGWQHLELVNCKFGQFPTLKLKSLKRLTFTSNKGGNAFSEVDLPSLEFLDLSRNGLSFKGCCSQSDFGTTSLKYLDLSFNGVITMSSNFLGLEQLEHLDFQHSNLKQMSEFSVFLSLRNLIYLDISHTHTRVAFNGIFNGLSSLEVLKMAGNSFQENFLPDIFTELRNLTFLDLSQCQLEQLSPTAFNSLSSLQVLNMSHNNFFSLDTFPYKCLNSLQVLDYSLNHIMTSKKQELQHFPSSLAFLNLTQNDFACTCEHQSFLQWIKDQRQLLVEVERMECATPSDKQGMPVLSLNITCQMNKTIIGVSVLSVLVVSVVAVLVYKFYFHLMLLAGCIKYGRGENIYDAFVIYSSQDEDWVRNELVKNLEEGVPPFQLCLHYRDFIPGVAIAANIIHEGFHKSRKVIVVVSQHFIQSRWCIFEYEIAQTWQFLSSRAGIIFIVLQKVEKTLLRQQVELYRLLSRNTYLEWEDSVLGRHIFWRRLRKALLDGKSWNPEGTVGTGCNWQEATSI

[4] = target: Toll-like receptor 3 (Homo sapiens) (UniProt O15455); assay: Agonist activity at human TLR3 stably expressed in HEK293 cells co-expressing secreted alkaline phosphatase assessed as NF-kappaB induction by liquid handler-assisted reporter gene assay; method in brief: as §1
Sequence of Toll-like receptor 3 (Homo sapiens) (O15455 whole entry, the tested form may be a part): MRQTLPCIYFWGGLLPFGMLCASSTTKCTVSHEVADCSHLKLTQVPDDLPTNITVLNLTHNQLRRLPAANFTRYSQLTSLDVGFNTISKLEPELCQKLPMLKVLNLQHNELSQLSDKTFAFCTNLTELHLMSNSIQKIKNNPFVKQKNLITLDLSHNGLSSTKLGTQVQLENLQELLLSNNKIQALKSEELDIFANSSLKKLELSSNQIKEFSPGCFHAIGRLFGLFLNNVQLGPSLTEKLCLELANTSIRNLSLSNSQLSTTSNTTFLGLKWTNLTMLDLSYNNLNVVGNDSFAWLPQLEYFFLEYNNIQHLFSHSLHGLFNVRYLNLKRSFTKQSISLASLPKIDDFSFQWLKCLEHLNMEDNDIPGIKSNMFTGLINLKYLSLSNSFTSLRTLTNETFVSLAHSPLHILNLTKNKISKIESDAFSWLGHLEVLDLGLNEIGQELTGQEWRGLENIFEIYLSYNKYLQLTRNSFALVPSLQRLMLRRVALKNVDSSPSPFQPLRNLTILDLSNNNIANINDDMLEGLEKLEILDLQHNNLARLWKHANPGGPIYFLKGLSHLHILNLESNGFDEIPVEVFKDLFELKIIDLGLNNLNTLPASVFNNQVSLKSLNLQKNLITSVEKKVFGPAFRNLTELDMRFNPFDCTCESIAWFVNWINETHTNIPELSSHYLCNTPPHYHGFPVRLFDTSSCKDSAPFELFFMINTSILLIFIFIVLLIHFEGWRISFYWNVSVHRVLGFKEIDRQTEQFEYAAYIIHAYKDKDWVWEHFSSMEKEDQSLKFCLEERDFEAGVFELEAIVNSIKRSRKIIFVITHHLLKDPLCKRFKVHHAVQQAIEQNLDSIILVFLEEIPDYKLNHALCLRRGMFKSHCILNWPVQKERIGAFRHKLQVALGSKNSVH

[5] = target: T2, Nucleotide-binding oligomerization domain-containing protein 1 (Homo sapiens) (UniProt Q9Y239); assay: Agonist activity at human NOD1 stably expressed in HEK293 cells co-expressing secreted alkaline phosphatase assessed as NF-kappaB induction by liquid handler-assisted reporter gene assay; method in brief: as §1
T2 sequence (whole entry): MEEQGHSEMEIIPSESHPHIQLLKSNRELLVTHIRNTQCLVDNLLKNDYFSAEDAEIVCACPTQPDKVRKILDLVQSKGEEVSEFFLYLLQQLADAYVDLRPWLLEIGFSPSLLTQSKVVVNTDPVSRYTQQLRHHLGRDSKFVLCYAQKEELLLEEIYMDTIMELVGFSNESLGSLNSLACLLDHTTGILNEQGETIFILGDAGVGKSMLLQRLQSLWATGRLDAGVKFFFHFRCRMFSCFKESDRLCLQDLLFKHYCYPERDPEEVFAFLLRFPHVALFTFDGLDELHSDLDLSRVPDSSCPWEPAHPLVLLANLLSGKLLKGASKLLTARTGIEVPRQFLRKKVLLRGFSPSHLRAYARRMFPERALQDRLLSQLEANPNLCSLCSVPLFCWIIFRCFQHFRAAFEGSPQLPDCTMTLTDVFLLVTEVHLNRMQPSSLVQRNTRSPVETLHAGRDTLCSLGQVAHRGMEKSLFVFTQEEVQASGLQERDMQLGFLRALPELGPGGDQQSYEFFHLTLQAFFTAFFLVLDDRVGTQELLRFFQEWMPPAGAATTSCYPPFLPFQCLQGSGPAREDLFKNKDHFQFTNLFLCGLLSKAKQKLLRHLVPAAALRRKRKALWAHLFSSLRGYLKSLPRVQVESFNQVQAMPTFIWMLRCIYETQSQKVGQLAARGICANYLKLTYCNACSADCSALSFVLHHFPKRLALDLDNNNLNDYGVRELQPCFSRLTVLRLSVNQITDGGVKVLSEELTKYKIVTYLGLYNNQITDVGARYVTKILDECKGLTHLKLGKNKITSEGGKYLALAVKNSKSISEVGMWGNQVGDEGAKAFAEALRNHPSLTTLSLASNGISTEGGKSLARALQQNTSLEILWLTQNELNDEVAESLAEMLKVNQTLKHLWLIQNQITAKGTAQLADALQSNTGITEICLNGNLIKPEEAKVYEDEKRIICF

[6] = target: Toll-like receptor 2 (Homo sapiens) (UniProt O60603); assay: Agonist activity at human TLR2 stably expressed in HEK293 cells co-expressing secreted alkaline phosphatase assessed as NF-kappaB induction by liquid handler-assisted reporter gene assay; method in brief: as §1
Sequence of Toll-like receptor 2 (Homo sapiens) (O60603 whole entry): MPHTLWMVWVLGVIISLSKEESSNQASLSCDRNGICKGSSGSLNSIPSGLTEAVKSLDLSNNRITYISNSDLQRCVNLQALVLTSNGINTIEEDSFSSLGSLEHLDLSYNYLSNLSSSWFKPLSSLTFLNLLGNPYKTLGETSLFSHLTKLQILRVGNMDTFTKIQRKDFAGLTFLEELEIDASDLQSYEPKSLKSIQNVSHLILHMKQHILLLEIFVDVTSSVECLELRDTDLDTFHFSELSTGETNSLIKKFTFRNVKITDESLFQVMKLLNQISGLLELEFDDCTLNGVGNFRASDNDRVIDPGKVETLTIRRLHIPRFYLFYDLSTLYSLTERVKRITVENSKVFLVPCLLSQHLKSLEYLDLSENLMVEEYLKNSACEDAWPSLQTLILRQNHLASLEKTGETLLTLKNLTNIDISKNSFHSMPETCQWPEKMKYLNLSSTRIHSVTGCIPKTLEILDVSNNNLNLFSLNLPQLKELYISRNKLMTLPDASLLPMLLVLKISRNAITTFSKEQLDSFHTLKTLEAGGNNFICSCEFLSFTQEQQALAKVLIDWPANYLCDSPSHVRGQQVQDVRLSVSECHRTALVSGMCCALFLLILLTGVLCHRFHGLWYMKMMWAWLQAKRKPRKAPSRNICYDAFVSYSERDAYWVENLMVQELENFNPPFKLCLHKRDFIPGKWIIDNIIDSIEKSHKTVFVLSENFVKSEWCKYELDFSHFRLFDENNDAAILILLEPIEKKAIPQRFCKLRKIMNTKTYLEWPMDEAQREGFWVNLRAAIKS

[7] = target: T3, Toll-like receptor 7 (Homo sapiens) (UniProt Q9NYK1); assay: Agonist activity at human TLR7 stably expressed in HEK293 cells co-expressing secreted alkaline phosphatase assessed as NF-kappaB induction by liquid handler-assisted reporter gene assay; method in brief: as §1
T3 sequence (whole entry): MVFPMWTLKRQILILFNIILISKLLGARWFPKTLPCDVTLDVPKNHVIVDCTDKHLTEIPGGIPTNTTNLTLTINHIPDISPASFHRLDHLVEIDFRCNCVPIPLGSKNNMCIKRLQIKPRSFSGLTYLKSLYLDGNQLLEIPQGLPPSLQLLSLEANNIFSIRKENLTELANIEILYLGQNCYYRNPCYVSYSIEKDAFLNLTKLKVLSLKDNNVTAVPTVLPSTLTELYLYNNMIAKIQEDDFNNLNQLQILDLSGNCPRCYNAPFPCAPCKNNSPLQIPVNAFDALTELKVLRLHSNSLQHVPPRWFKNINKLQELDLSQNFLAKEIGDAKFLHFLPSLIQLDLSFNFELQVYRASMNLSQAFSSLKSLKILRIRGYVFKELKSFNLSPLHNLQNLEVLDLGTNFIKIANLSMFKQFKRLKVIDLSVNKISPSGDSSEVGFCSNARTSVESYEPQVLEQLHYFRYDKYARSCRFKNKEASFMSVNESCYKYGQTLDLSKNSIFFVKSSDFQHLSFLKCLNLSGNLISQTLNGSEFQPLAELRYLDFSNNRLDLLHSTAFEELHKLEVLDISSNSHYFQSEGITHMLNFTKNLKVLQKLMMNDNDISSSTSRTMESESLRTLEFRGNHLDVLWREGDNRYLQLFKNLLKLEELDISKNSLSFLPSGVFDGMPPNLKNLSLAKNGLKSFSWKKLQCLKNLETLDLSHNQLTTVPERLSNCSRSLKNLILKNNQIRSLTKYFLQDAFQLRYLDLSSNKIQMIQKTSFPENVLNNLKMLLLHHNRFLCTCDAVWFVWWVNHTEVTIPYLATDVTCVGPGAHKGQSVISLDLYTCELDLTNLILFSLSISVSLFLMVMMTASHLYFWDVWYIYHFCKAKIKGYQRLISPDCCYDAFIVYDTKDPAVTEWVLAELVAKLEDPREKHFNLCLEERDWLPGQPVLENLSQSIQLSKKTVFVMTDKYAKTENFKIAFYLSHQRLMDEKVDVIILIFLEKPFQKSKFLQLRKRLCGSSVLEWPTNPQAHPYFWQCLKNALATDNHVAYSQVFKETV

[8] = target: Nucleotide-binding oligomerization domain-containing protein 2 (Homo sapiens, UniProt Q9HC29); assay: Agonist activity at human NOD2 stably expressed in HEK293 cells co-expressing secreted alkaline phosphatase assessed as NF-kappaB induction by liquid handler-assisted reporter gene assay; method in brief: as §1
Sequence of Nucleotide-binding oligomerization domain-containing protein 2 (Q9HC29 whole entry, the tested form may be a part): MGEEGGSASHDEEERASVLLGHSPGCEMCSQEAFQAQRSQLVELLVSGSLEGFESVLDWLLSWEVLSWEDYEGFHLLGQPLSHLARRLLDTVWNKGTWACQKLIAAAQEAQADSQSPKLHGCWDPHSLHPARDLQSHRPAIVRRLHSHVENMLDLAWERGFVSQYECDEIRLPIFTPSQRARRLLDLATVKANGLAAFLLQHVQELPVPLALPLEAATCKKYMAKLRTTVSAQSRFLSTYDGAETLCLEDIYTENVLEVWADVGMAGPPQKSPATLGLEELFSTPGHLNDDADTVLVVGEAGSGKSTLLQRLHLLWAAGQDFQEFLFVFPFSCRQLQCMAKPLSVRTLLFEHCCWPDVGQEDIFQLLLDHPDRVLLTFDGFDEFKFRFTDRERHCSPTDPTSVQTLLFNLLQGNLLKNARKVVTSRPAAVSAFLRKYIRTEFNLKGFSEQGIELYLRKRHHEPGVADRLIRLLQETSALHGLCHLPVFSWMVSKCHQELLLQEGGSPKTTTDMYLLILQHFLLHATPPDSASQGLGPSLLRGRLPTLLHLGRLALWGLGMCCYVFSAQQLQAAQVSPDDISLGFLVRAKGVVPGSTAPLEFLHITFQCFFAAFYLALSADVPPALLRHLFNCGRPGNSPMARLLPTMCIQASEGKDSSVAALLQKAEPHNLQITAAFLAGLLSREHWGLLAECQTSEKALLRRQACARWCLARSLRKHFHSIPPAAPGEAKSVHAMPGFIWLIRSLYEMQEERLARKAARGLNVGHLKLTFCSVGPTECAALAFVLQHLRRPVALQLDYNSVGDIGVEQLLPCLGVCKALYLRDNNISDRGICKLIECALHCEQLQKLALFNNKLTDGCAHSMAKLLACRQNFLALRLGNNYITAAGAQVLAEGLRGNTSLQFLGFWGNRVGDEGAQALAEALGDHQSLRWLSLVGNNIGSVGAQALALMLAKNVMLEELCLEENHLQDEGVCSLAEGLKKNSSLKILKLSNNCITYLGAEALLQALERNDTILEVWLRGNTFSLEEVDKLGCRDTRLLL

Measured: Activity

CCCCCn1c(N)nc2cccc(C)c21
inactive: [1] | [2] | [3] | [4] | [5] | [6] | [7] | [8]

CCCCCn1c(N)nc2c(N)cccc21
inactive: [1] | [2] | [3] | [4] | [5] | [6] | [7] | [8]

CCCCCn1c(N)nc2cc(C)ccc21
inactive: [1] | [2] | [3] | [4] | [5] | [6] | [7] | [8]

CCCCCn1c(N)nc2c(O)cccc21
inactive: [1] | [2] | [3] | [4] | [5] | [6] | [7] | [8]

CCCCCCn1c(N)nc2ccccc21
inactive: [1] | [2] | [3] | [4] | [5] | [6] | [7] | [8]

CCCCCn1c(N)nc2c(OC)cccc21
inactive: [1] | [2] | [3] | [4] | [5] | [6] | [7] | [8]

CCCCCn1c(N)nc2ccccc21
inactive: [1] | [2] | [3] | [4] | [5] | [6] | [7] | [8]

CCCCn1c(N)nc2ccccc21
inactive: [1] | [2] | [3] | [4] | [5] | [6] | [7] | [8]

CCCCCn1c(N)nc2c(N(C)C)cccc21
inactive: [1] | [2] | [3] | [4] | [5] | [6] | [7] | [8]

CCCCCn1c(N)nc2ccc(C)cc21
inactive: [1] | [2] | [3] | [4] | [5] | [6] | [7] | [8]

CCCCCn1c(N)nc2c(CC)cccc21
inactive: [1] | [2] | [3] | [4] | [5] | [6] | [7] | [8]

CCCCCn1c(N)nc2c3ccccc3ccc21
inactive: [1] | [2] | [3] | [4] | [5] | [6] | [7] | [8]
